Holding throughout (type): functional
Experiment [1] deals with Candida albicans. The experiment in a line: Antimicrobial activity against Candida albicans 3471 at 35 degC after 48 hrs by CLSI method based antimicrobial assay. To be noted: for MFC: read-out: MFC99.9. An outline of the steps:
(§1)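 Broth microdilution following CLSI guidelines over 256 to 1 µg/mL. MIC90 is the lowest concentration completely inhibiting growth. For MFC, 0.1 mL from each tube spread on agar and CFU counted after 48 h at 35 °C; MFC is lowest concentration killing 99.9% of inoculum. MFC/MIC ratio calculated: […], ≤4 as fungicidal.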

The test system of experiment [2] is Candida albicans. The experiment in a line: Antimicrobial activity against Candida albicans 3471 at 128 ug/disc at 37 degC after 24 to 72 hrs by agar-well diffusion assay. To be noted: for zone of inhibition at 128 µg/disc: read-out: DIZ. An outline of the steps: (§2)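 Potato dextrose agar base plates overlaid with seeded agar cooled to 40 °C and inoculated with spores from 10-day cultures, final 1 × 10⁶ spores/mL. Compounds dissolved in DMSO at 128 µg/mL and applied on 6 mm filter-paper discs placed on chilled seeded medium. Nystatin positive control, DMSO negative control. Incubation 24–72 h at 37 °C. Inhibition zone diameter read by vernier caliper.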
Background: Agar diffusion results depend on both activity and mobility in agar.

The test system of experiment [3] is Staphylococcus aureus. As to the kind of experiment: Antimicrobial activity against Staphylococcus aureus 2079 at 35 degC after 18 to 24 hrs by NCCLS method based antimicrobial assay.
Experiment [4] concerns Aspergillus niger. As to the kind of experiment: Antimicrobial activity against Aspergillus niger 545 at 128 ug/disc at 37 degC after 24 to 72 hrs by agar-well diffusion assay. Particulars: for zone of inhibition at 128 µg/disc: read-out: DIZ. An outline of the steps:
as §2

Experiment [5] has as its system Escherichia coli. The experiment in a line: Antimicrobial activity against Escherichia coli 2109 at 35 degC after 18 to 24 hrs by NCCLS method based antimicrobial assay. Particulars: for MBC: read-out: MBC99.9.
In experiment [6] the test system is Bacillus subtilis. As to the kind of experiment: Antimicrobial activity against Bacillus subtilis 2250 at 128 ug/disc at 35 degC after 24 hrs by agar-well diffusion assay. An outline of the steps: (§3)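 Agar-well diffusion: 24 h bacterial cultures adjusted to 0.5 McFarland (1.5 × 10⁸ CFU/mL) and mixed into molten Mueller-Hinton agar before pouring. 6 mm wells punched and each filled with 50 µL of compound stock or control. Plates incubated 35 °C for 24 h. Zone of growth inhibition diameter measured with vernier caliper.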

The test system of experiment [7] is Pseudomonas aeruginosa. As to the kind of experiment: Antimicrobial activity against Pseudomonas aeruginosa 2036 at 35 degC after 18 to 24 hrs by NCCLS method based antimicrobial assay. To be noted: for MBC: read-out: MBC99.9.
For experiment [8], the system named is Pseudomonas aeruginosa. The experiment in a line: Antimicrobial activity against Pseudomonas aeruginosa 2036 at 128 ug/disc at 35 degC after 24 hrs by agar-well diffusion assay. Particulars: for zone of inhibition at 128 µg/disc: Pseudomonas aeruginosa, 2036, 24 h, read-out: DIZ. An outline of the steps:
as §3

Experiment [9] relates to Bacillus subtilis. As to the kind of experiment: Antimicrobial activity against Bacillus subtilis 2250 at 35 degC after 18 to 24 hrs by NCCLS method based antimicrobial assay.
The subject of experiment [10] is Staphylococcus aureus. As to the kind of experiment: Antimicrobial activity against Staphylococcus aureus 2079 at 128 ug/disc at 35 degC after 24 hrs by agar-well diffusion assay. In short, it runs like this:
as §3

The test system of experiment [11] is Candida albicans. The experiment in a line: Ratio of MFC99.9 to MIC90 for Candida albicans 3471 at 35 degC after 48 hrs by CLSI method based antimicrobial assay. An outline of the steps: as §1
Experiment [12] relates to Aspergillus niger. The experiment in a line: Antimicrobial activity against Aspergillus niger 545 at 35 degC after 48 hrs by CLSI method based antimicrobial assay. To be noted: for MFC: read-out: MFC99.9. An outline of the steps: as §1
In experiment [13] the test system is Aspergillus niger. The experiment in a line: Ratio of MFC99.9 to MIC90 for Aspergillus niger 545 at 35 degC after 48 hrs by CLSI method based antimicrobial assay. In short, it runs like this:
as §1

Experiment [14] has as its system Escherichia coli. The experiment in a line: Antimicrobial activity against Escherichia coli 2109 at 128 ug/disc at 35 degC after 24 hrs by agar-well diffusion assay. To be noted: for zone of inhibition at 128 µg/disc: Escherichia coli, 2109, 24 h, read-out: DIZ. In short, it runs like this:
as §3

In brackets after ≈: the same amount, converted by molar mass. Activity calls are given as the source filed them. The rule behind the calls is not given here.

As for `Fc1ccc(/C(Cn2nnc3ccccc32)=N\Nc2nc(-c3ccc(Cl)cc3)cs2)cc1`, the MIC (as a rule, the least concentration at which growth counts as inhibited) came out at 16 µg/mL (≈ 34.6 µM) in [1] (Candida albicans, 3471, 48 h); 32 µg/mL (≈ 69.1 µM) in experiment [3]; 64 µg/mL (≈ 138 µM) in [7]; 16 µg/mL (≈ 34.6 µM) in experiment [12] (Aspergillus niger, 545, 48 h). Further, the MFC in experiment [1] (Candida albicans, 3471, 48 h) turned out to be 64 µg/mL (≈ 138 µM); in experiment [12] (Aspergillus niger, 545, 48 h), 16 µg/mL (≈ 34.6 µM). Moreover, the zone of inhibition at 128 µg/disc in experiment [2] was determined as 20.2 mm; in experiment [4], 21.4 mm; in experiment [8], 19.1 mm; in [10] (Staphylococcus aureus, 2079, 24 h, read-out: DIZ) it was 25.9 mm. The MBC in [3] (read-out: MBC99.9) was 32 µg/mL (≈ 69.1 µM); in [7], 64 µg/mL (≈ 138 µM). The MBC99.9 entry in experiment [5] and in experiment [9] was “inactive” in each case. Further, the MIC entry in experiment [5] and in experiment [9] was “inactive” throughout. Further, in experiment [6], the “diameter of the inhibition zone (DIZ)” value is “inactive”. For the same compound, the Ratio in [11] is on record as 4; in [13], 1.
For the compound NYSTATIN, the MFC99.9 in [1] and in [12] was 32 µg/mL each time. Also, the minimum inhibitory concentration (MIC) in experiment [1] and in experiment [12] was 16 µg/mL in each case. The Ratio in [11] and in [13] was 2 throughout.
Consider `Clc1ccc(-c2csc(N/N=C(/Cn3nnc4ccccc43)c3ccc(Br)cc3)n2)cc1`, for which the MFC99.9 result in experiment [1] is “inactive”. Also, the MIC entry in experiment [1], in experiment [3] and in experiment [9] was “inactive” in each case. In addition, the “diameter of the inhibition zone (DIZ)” value in experiment [2], in [6] and in experiment [10] was “inactive” in each case. Moreover, the zone of inhibition at 128 µg/disc in experiment [14] was 21.8 mm; in experiment [4], 15.2 mm; in experiment [8] it was 21.2 mm. Further, the MBC99.9 entry in experiment [3] and in experiment [9] was “inactive” throughout. The minimum inhibitory concentration (MIC) in experiment [5] stood at 64 µg/mL (≈ 122 µM); in experiment [7], 16 µg/mL (≈ 30.5 µM); in experiment [12] (Aspergillus niger, 545, 48 h), 64 µg/mL (≈ 122 µM). In addition, the MBC in experiment [5] was determined as 128 µg/mL (≈ 244 µM); in experiment [7] it was 32 µg/mL (≈ 61.1 µM). In addition, in experiment [12] (Aspergillus niger, 545, 48 h), the MFC was 128 µg/mL (≈ 244 µM). Further, the Ratio in experiment [13] was 2.
With `O=[N+]([O-])c1ccc(/C(Cn2nnc3ccccc32)=N\Nc2nc(-c3ccc([N+](=O)[O-])cc3)cs2)cc1`, the minimal inhibitory concentration (MIC) in experiment [1] (Candida albicans, 3471, 48 h) is 64 µg/mL (≈ 128 µM); in experiment [5], 128 µg/mL (≈ 256 µM). Besides, the MFC in experiment [1] (Candida albicans, 3471, 48 h) is 128 µg/mL (≈ 256 µM). For the same compound, the zone of inhibition at 128 µg/disc in experiment [2] was found to be 14.3 mm; in experiment [14], 17.5 mm. Also, the MBC99.9 result in [3], in experiment [7] and in [9] was “inactive” each time. For the same compound, the MIC entry in [3], in experiment [7], in [9] and in experiment [12] was “inactive” throughout. Further, the “diameter of the inhibition zone (DIZ)” value in experiment [4] (in the assay text read “disc diffusion assay” for “agar-well diffusion assay”), in [6], in experiment [8] and in experiment [10] was “inactive” throughout. For the same compound, the MBC in [5] is 256 µg/mL (≈ 511 µM). In addition, the Ratio in experiment [11] is 2. Further, the MFC99.9 result in experiment [12] was “inactive”.
Turning to `O=[N+]([O-])c1ccc(-c2csc(N/N=C(/Cn3nnc4ccccc43)c3ccc(Cl)cc3)n2)cc1`, in [1], the MFC99.9 result is “inactive”. In addition, the MIC entry in experiment [1], in [3], in experiment [5] and in [9] was “inactive” each time. Moreover, the “diameter of the inhibition zone (DIZ)” value in experiment [2], in experiment [14], in experiment [6] and in experiment [10] was “inactive” throughout. Moreover, the MBC99.9 entry in [3], in [5] and in [9] was “inactive” throughout. For the same compound, the zone of inhibition at 128 µg/disc in [4] was determined as 13.6 mm; in [8], 16.4 mm. For the same compound, the MIC in [7] turned out to be 64 µg/mL (≈ 131 µM); in experiment [12] (Aspergillus niger, 545, 48 h) it was 128 µg/mL (≈ 261 µM). Moreover, the MBC in experiment [7] turned out to be 128 µg/mL (≈ 261 µM). In addition, the MFC in experiment [12] (Aspergillus niger, 545, 48 h) came out at 256 µg/mL (≈ 523 µM). Also, the Ratio in [13] stood at 2.

Values taken from ChEMBL document CHEMBL2021913, “Synthesis and biological evaluation of some novel thiazole substituted benzotriazole derivatives” (2012).
